Measured values gathered from unrelated publications.
Target: Calcium/calmodulin-dependent protein kinase type IV (CAMK4, Homo sapiens, UniProt Q16566)
One construct used (Q16566 1-473): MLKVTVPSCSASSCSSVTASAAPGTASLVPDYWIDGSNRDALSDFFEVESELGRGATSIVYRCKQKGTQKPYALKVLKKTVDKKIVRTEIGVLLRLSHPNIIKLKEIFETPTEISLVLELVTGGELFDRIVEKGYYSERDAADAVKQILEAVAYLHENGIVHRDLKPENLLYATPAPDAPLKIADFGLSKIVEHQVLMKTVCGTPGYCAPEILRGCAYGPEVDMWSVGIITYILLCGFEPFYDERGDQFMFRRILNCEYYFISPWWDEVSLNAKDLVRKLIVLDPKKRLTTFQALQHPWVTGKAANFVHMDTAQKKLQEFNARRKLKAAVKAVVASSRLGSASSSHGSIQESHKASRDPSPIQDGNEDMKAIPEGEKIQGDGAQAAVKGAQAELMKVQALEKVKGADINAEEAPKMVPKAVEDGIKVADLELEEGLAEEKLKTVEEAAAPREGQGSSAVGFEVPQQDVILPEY

For `C[C@H](NC(=O)c1cnc2n1[C@](C)(Cc1ccc(C#N)cc1)C(=O)N2c1cc(Cl)c(F)c(Cl)c1)C(=O)NC1(c2ccccn2)CC1`, the remaining binding was 100% (cell-free assay, competition with immobilised ligand; 1 µM).
`CN(C)c1nccc(-c2cnc3ncccn23)n1` has a remaining binding of 100% (binding; 1 µM).
`O=C(NCCCN1CCOCC1)c1ccc(Nc2ncc(Cl)c(-c3ccc(Cl)s3)n2)cc1` gave a remaining binding of 100% (binding, competition with immobilised ligand; 1 µM).
For `Nc1ncc2c(n1)-c1c([nH]c3ccc(C#CC4CC4)cc13)CCCC2`, the remaining binding was 100% (binding, competition with immobilised ligand; 1 µM).
For `COc1cnc(Nc2cccc(S(N)(=O)=O)c2)nc1N1CCN(c2ccccc2)CC1`, the remaining binding was 100% (binding, competition with immobilised ligand; 1 µM).
`Nc1c(C(=O)NCc2ccc(C(=O)NCCCC3CCCCC3)cc2)cnn1-c1ccccc1` gave a remaining binding of 98% (cell-free assay, competition with immobilised ligand; 0.1 µM).
`N[C@H]1CCN(c2nccc(-c3cnn4ncccc34)n2)C1` gave a remaining binding of 100% (binding; 1 µM).
For `Cc1cc(-n2nc(Cc3cc(F)cc(C(F)(F)F)c3)nc2C)ccc1C(N)=O`, the remaining binding was 100% (cell-free assay, competition with immobilised ligand; 1 µM).
The remaining binding of `O=C(c1ccc(Nc2nccc(-c3cc4ccccc4s3)n2)cc1)N1CCC(N2CCCC2)CC1` is reported as 100% (binding, competition with immobilised ligand; 1 µM).
The remaining binding of `CN(CCCC(F)(F)F)c1nccc(-c2cnn3ncccc23)n1` is reported as 64% (binding; 1 µM).
`O=C(Nc1c[nH]nc1C(=O)NC1CCNCC1)c1cc(F)cc(F)c1` has a remaining binding of 100% (binding, competition with immobilised ligand; 1 µM).
The remaining binding of `CCN1CCN(Cc2ccc(C(=O)Nc3ccc(C)c(Oc4ccc5c(c4)CC(=O)N5)c3)cc2C(F)(F)F)CC1` is reported as 100% (binding, competition with immobilised ligand; 1 µM).
With `C[C@@H]1CCN(c2nccc(-c3cnn4ncccc34)n2)C1` the remaining binding was 100% (binding; 1 µM).
`CNC(=O)Nc1ccc2c(c1)CC[C@@]21OC(=O)N(CC(=O)N(Cc2ccc(F)cc2)[C@@H](C)C(F)(F)F)C1=O` gave a remaining binding of 75% (cell-free assay, competition with immobilised ligand; 1 µM).
With `O=C(c1ccc(Nc2ncc(Cl)c(-c3cc4ccccc4s3)n2)cc1)N1CCC(N2CCCC2)CC1` the remaining binding was 100% (binding, competition with immobilised ligand; 1 µM).
The remaining binding of `c1cnn2ncc(-c3ccnc(N4CCC45COC5)n3)c2c1` is reported as 100% (binding; 1 µM).
The remaining binding of `CC(C)(O)c1cncc(-c2nc3ccc(F)cc3n2C2CC2)c1` is reported as 100% (cell-free assay, competition with immobilised ligand; 1 µM).
`C[C@@H](c1ccc(-n2cnc3c(N)ncnc32)cc1)N1CCc2nn(C)c(Cc3ccccc3)c2C1=O` gave a remaining binding of 100% (binding, competition with immobilised ligand; 0.1 µM).
With `CNC(=O)Nc1ccc2c(c1)[C@@]1(CC2)OC(=O)N(CC(=O)N(Cc2ccc(F)cc2)[C@@H](C)C(F)(F)F)C1=O` the remaining binding was 85% (cell-free assay, competition with immobilised ligand; 1 µM).
`CC1CCCN1c1nccc(-c2cnn3ncccc23)n1` (stereo not shown) gave a remaining binding of 100% (binding; 1 µM).
With `CS(=O)(=O)c1cc(C2(NC(=O)c3cncc4c3cnn4-c3ccc(F)cc3)CC2)ccn1` the remaining binding was 100% (cell-free assay, competition with immobilised ligand; 1 µM).
For `Cc1cnn2ncc(-c3ccnc(N(C)C)n3)c2c1`, the remaining binding was 86% (binding; 1 µM).
